The values below come from ChEMBL document CHEMBL4311965, “Antimicrobial activity of amphipathic α,α-disubstituted β-amino amide derivatives against ESBL - CARBA producing multi-resistant bacteria; effect of halogenation, lipophilicity and cationic character” (Eur J Med Chem, 2019).

SMILES strings stand for the structures.

Common to all, as to assay type: ADME
The nature of data set [1]: Drug metabolism in Sprague-Dawley rat liver microsomes assessed as CYP450-mediated N-(2-aminoethyl)-2-(aminomethyl)-2-[(4-fluoro-5,6-dihydroxy-5,6-dihydronaphthalen-1-yl)methyl]-3-(4-fluoro-1-naphthyl)propanamide formation incubated up to 3 hrs in presence of NADPH regenerating system by RP-HPLC-MS analysis. The gist of the method:
(§1)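 Substrate at 1 µL of 100 µM aqueous stock in 100 mM potassium phosphate, pH 7.4, with NADPH regenerating system. Pooled male Sprague–Dawley rat liver microsomes (20 mg/mL stock) added, then incubated at 37 °C. Sampled at 0–180 min and quenched with cold methanol containing propranolol internal standard. Analysed by RP-HPLC–HRMS in positive ESI mode. Metabolites confirmed by HCD MS2. Triplicate incubations.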
In general terms: Microsomes from liver hold many membrane-bound enzymes, among them those of drug oxidation.

A short description of data set [2]: Drug metabolism in Sprague-Dawley rat liver microsomes assessed as CYP450-mediated N-(2-aminoethyl)-2-(aminomethyl)-2-[(3,5-bis(trifluoromethyl)phenyl)methyl]-3-(4-hydroxy-3,5-bis(trifluoromethyl)phenyl)propanamide formation incubated up to 3 hrs in presence of NADPH regenerating system by RP-HPLC-MS analysis. The gist of the method: as §1
A short description of data set [3]: Drug metabolism in Sprague-Dawley rat liver microsomes assessed as CYP450-mediated 2-[[2-(aminomethyl)-3-(3,5-dibromophenyl)-2-[(3,5-dibromophenyl)methyl]propanoyl]amino]acetic acid formation incubated up to 3 hrs in presence of NADPH regenerating system by RP-HPLC-MS analysis. Summed up: as §1
Data set [4] is described as follows: Drug metabolism in Sprague-Dawley rat liver microsomes assessed as CYP450-mediated N-(2-aminoethyl)-2-(aminomethyl)-2-[(3,5-dibromo-4-hydroxy-phenyl)methyl]-3-(3,5-dibromophenyl)propanamide formation incubated up to 3 hrs in presence of NADPH regenerating system by RP-HPLC-MS analysis. Summed up:
as §1

`NCCNC(=O)C(CN)(Cc1ccc(F)c2ccccc12)Cc1ccc(F)c2ccccc12`: in data set [1], the Drug metabolism entry was “Metabolite_Detected”. As for `NCCNC(=O)C(CN)(Cc1cc(C(F)(F)F)cc(C(F)(F)F)c1)Cc1cc(C(F)(F)F)cc(C(F)(F)F)c1`, in data set [2], the Drug metabolism entry is “Metabolite_Notdetected”.

`NCCNC(=O)C(CN)(Cc1cc(Br)cc(Br)c1)Cc1cc(Br)cc(Br)c1`: the Drug metabolism result in data set [3] and in data set [4] was “Metabolite_Notdetected” each time.
